One molecule from ChEMBL document CHEMBL5126600, “Discovery of the First-in-Class G9a/GLP Covalent Inhibitors” (J Med Chem, 2022) can be followed below.

Where only a bound is given, the exact number is not on record here.

Assay [1] addresses T1, Histone-lysine N-methyltransferase EHMT2 (Homo sapiens, UniProt Q96KQ7).
T1 sequence (Q96KQ7 whole entry): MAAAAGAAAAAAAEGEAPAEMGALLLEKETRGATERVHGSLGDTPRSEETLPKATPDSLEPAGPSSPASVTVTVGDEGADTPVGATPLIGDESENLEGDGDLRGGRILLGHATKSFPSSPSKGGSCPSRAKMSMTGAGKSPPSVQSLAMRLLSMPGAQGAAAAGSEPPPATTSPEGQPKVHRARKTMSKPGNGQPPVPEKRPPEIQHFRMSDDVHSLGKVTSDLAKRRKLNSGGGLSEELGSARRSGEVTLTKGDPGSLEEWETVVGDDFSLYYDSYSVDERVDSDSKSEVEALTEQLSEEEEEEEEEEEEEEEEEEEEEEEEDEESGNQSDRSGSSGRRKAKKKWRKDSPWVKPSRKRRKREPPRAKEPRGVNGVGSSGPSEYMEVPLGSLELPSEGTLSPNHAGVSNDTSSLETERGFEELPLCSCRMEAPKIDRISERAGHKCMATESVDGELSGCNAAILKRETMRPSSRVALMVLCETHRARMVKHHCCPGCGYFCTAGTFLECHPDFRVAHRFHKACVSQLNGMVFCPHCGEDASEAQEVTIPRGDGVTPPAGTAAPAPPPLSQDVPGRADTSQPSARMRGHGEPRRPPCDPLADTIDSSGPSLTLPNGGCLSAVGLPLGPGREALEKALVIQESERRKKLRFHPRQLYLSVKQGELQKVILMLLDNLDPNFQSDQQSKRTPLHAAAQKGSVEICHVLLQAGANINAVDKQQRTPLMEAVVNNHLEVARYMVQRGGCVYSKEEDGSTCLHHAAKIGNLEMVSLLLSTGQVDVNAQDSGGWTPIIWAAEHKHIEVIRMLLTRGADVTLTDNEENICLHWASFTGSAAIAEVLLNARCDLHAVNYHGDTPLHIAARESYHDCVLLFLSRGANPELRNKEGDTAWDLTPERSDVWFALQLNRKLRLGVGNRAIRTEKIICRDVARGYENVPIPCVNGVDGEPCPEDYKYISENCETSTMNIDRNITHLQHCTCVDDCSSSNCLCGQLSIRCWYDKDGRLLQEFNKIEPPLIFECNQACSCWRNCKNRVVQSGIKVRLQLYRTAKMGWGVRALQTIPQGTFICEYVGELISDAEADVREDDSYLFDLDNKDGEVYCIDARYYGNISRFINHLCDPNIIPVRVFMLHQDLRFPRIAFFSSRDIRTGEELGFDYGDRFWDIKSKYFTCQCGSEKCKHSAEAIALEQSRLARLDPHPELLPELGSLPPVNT
Briefly: Inhibition of human G9a (913 to 1193 residues) using H3 peptide as substrate measured upto 45 mins in presence of SAM cofactor.

Assay [2] concerns the target PRMT5/MEP50 complex (Homo sapiens) (UniProt O14744+Q9BQA1). Briefly: Inhibition of recombinant human N-terminal Flag-tagged PRMT5 (2 to 637 residues)/N-terminal His-tagged MEP50 (2 to 342 residues) expressed in baculovirus expression system at 1 uM using 3H-SAM as a substrate relative to control. The gist of the method: (§1)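 Contracted 3H-SAM methyl-transfer scintillation proximity assay against a panel of methyltransferases; compound tested at 1 μM in duplicate; inhibition expressed as percent of control enzyme activity.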

The target of assay [3] is Protein arginine N-methyltransferase 6 (Homo sapiens) (UniProt Q96LA8). Briefly: Inhibition of N-terminal His-tagged full-length recombinant PRMT6 (2 to 375 residues) (unknown origin) expressed in baculovirus expression system at 1 uM using 3H-SAM as a substrate relative to control. The method, boiled down: as §1
For assay [4], the target named is Histone-lysine N-methyltransferase SETD1B (Homo sapiens) (UniProt Q9UPS6). As to the kind of experiment: Inhibition of N-terminal GST-tagged SET1B (1629 to 1923 residues) (unknown origin) expressed in Escherichia coli at 1 uM using 3H-SAM as a substrate relative to control. The method, boiled down: as §1
Assay [5] has as its target N-lysine methyltransferase KMT5A (Homo sapiens) (UniProt Q9NQR1). As to the kind of experiment: Inhibition of SETD8 (unknown origin) at 1 uM using 3H-SAM as a substrate relative to control. The gist of the method:
as §1

Chain of Protein arginine N-methyltransferase 6 (Homo sapiens) (Q96LA8 whole entry, looked up, the tested form may be a part): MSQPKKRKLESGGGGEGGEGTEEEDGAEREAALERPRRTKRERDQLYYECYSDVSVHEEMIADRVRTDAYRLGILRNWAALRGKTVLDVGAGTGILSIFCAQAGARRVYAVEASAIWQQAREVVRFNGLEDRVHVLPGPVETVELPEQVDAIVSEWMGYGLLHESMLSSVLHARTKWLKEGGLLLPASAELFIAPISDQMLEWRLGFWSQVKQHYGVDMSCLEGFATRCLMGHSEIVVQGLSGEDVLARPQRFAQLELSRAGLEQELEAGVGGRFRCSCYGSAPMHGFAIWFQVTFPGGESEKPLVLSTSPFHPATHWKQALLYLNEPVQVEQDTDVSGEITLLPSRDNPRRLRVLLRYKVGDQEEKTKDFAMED
Chain of Histone-lysine N-methyltransferase SETD1B (Homo sapiens) (Q9UPS6 whole entry, the tested form may be a part): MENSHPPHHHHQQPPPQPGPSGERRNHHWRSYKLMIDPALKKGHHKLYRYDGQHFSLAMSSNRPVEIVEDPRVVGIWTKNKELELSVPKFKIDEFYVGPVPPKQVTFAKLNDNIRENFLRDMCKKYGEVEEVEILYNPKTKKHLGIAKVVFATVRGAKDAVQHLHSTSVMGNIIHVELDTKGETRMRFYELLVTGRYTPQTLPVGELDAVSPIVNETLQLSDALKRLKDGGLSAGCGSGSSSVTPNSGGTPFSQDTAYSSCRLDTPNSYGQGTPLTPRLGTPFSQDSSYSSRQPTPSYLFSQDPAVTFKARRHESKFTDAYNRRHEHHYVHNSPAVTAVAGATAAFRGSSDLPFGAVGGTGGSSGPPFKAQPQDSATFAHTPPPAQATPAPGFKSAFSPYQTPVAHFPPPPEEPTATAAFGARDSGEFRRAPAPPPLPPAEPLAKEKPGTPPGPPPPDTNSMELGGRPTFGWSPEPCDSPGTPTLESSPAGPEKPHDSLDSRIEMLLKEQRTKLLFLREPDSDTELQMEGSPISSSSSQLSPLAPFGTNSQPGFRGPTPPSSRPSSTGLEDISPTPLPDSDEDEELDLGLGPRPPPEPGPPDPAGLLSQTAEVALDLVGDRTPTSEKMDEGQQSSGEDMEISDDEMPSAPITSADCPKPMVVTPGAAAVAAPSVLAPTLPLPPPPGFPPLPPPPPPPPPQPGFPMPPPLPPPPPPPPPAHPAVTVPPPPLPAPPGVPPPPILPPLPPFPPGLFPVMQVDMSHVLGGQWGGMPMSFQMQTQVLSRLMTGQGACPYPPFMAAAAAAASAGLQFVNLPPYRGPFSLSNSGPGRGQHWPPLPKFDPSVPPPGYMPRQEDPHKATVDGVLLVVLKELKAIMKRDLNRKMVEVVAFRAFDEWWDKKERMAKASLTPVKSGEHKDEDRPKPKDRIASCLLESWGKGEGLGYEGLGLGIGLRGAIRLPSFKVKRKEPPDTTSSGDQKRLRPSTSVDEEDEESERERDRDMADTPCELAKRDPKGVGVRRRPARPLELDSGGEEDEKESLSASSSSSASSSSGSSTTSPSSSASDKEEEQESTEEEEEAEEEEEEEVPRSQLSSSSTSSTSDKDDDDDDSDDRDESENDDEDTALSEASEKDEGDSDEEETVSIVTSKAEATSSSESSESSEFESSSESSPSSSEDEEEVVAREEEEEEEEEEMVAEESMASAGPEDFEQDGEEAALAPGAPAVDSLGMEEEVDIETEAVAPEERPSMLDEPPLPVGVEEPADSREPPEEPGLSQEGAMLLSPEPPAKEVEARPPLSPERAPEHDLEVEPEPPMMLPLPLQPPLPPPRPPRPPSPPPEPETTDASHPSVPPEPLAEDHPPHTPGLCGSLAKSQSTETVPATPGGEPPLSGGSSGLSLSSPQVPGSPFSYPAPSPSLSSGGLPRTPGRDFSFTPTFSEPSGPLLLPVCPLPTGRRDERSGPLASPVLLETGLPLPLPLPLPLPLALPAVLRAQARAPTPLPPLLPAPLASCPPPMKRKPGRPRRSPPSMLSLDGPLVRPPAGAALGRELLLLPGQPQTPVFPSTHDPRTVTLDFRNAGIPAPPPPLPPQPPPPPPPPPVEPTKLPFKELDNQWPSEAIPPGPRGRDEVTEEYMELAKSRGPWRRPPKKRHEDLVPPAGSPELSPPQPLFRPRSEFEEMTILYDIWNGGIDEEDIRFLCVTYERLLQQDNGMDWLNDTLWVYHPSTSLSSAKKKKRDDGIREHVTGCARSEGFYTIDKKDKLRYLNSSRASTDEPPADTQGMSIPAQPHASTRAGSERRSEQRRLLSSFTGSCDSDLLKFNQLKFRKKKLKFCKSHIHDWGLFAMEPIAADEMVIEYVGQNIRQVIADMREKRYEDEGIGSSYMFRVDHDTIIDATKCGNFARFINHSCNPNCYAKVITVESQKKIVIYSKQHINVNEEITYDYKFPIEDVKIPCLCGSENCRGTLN
Chain of N-lysine methyltransferase KMT5A (Homo sapiens) (Q9NQR1 whole entry): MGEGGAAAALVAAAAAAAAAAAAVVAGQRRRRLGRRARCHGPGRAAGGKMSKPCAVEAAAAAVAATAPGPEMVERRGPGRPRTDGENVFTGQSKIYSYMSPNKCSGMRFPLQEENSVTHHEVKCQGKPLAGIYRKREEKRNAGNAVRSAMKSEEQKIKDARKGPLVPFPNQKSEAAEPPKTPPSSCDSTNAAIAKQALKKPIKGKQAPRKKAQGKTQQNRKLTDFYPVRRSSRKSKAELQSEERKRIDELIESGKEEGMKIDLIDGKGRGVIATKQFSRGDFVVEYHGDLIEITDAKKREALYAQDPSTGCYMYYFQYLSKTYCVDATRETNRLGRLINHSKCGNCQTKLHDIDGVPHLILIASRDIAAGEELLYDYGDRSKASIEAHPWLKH

One may read the IC50 as the midpoint of a concentration-inhibition curve. A word on the inhibition: it is the percentage by which the read-out fell short of the control. Turning to `C=CC(=O)Nc1cc(NC2CCN(C(C)C)CC2)c2cc(OC)c(OCCCN3CCCC3)cc2n1`, the IC50 in assay [1] turned out to be 100 nM. Moreover, the inhibition in assay [2], in assay [3], in assay [4] and in assay [5] was < 50% each time.
